Entries after “also recorded” stand apart in the source; their conditions may differ.
Experiments:
[1] = tested on: dopaminergic neuronal cells in the substantia nigra and striatum; details: ref unpublished data, cited from earlier work
[2] = Multiple ascending dose; type: in vivo, human; details: for CSF KM-819 concentration: day 7, 1 hour postdose
Outline: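 Plasma was sampled on day 1 predose and at 0.25–12 h, on days 2–6 predose, and on day 7 predose and at 0.25–24 h. CSF was taken by lumbar puncture on day 1 predose and on day 7, 1 h after the last dose. Plasma was measured by UPLC-MS/MS with a deuterated internal standard, linear over 2–20,000 ng/mL (LOQ 2 ng/mL). Parameters came from non-compartmental analysis. Accumulation index = day 7 AUCtau and Cmax,ss over day 1 AUC0–24 and Cmax.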

[3] = 2 weeks, up to 1,000 mg/kg/day; cited from earlier work
[4] = tested on: dopaminergic neurons treated with MPTP; details: dose-dependent, ref unpublished data; cited from earlier work
[5] = PD assessments with CNS scales; type: in vivo, human
[6] = tested on: alpha-synuclein oligomer, total tau, phosphor-tau; test: MAD study, PD biomarkers; type: in vivo, human
Outline: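 Healthy male volunteers in the MAD part: young (19–45 y) or elderly (>60 y), randomized 6 active : 2 placebo per cohort, oral dosing once daily for 7 days. Blood and CSF sampled for alpha-synuclein oligomer, and CSF for total and phospho-tau, at day 1 predose and day 7, 1 h after last dose. CSF (about 2 mL) by lumbar puncture at L3–L4. Protein levels were measured by an external biomarker core.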

SMILES: Cc1nn(Cc2ccc(Br)cc2)c(C)c1NC(=O)CSc1ccccc1 [KM-819]
- behavioral impairments [1]: improved the behavioral impairments
- protection of dopaminergic neuronal cells ([1]; substantia nigra and striatum): protected the dopaminergic neuronal cells
- AUC0–24, geometric mean (CV%) ([2]; 30 mg QD, day 1, young): 1,761 (21.3) ng·h/mL
- Cmax, geometric mean (CV%) ([2]; 30 mg QD, day 1, young): 512.0 (30.9) ng/mL
- Tmax, median (min–max) ([2]; 30 mg QD, day 1, young): 2.00 (1.00–6.00) h
- CSF KM-819 concentration ([2]; 30 mg QD): no CSF KM-819 concentrations were measurable
- AUCtau, geometric mean (CV%) ([2]; 30 mg QD, day 7, young): 1,572 (24.8) ng·h/mL
- Cmax,ss, geometric mean (CV%) ([2]; 30 mg QD, day 7, young): 418.5 (51.7) ng/mL
- Tmax,ss, median (min–max) ([2]; 30 mg QD, day 7, young): 2.00 (1.00–6.00) h
- AUC0–24, geometric mean (CV%) ([2]; 100 mg QD, day 1, young): 3,735 (38.5) ng·h/mL
- Cmax, geometric mean (CV%) ([2]; 100 mg QD, day 1, young): 1,009 (33.0) ng/mL
- Tmax, median (min–max) ([2]; 100 mg QD, day 1, young): 2.00 (1.00–4.00) h
- mean CSF/Cmax ratio ([2]; 100 mg QD, day 7, CSF 1 hour postdose): 0.067%
- AUCtau, geometric mean (CV%) ([2]; 100 mg QD, day 7, young): 3,477 (17.9) ng·h/mL
- Cmax,ss, geometric mean (CV%) ([2]; 100 mg QD, day 7, young): 1,012 (39.5) ng/mL
- Cmin,ss, geometric mean (CV%) ([2]; 100 mg QD, day 7, young): 9.983 (31.1) ng/mL
- Tmax,ss, median (min–max) ([2]; 100 mg QD, day 7, young): 3.00 (1.00–4.00) h
- Cmax,ss in elderly relative to young ([2]; 200 mg QD for 7 days, day 7): 191%
- plasma exposure (AUCtau) in elderly relative to young ([2]; 200 mg QD for 7 days, day 7): 102%
- AUC0–24, geometric mean (CV%) ([2]; 200 mg QD, day 1, elderly): 17,590 (53.3) ng·h/mL
- Cmax, geometric mean (CV%) ([2]; 200 mg QD, day 1, elderly): 3,542 (76.4) ng/mL
- Tmax, median (min–max) ([2]; 200 mg QD, day 1, elderly): 2.00 (1.00–6.00) h
- AUC0–24, geometric mean (CV%) ([2]; 200 mg QD, day 1, young): 6,485 (62.2) ng·h/mL
- Cmax, geometric mean (CV%) ([2]; 200 mg QD, day 1, young): 1,465 (77.2) ng/mL
- Tmax, median (min–max) ([2]; 200 mg QD, day 1, young): 3.00 (2.00–6.00) h
- mean CSF/Cmax ratio ([2]; 200 mg QD, day 7, CSF 1 hour postdose, elderly): 0.032%
- mean CSF/Cmax ratio ([2]; 200 mg QD, day 7, CSF 1 hour postdose, young): 0.074%
- AUCtau, geometric mean (CV%) ([2]; 200 mg QD, day 7, elderly): 16,250 (34.1) ng·h/mL
- Cmax,ss, geometric mean (CV%) ([2]; 200 mg QD, day 7, elderly): 3,231 (52.5) ng/mL
- Cmin,ss, geometric mean (CV%) ([2]; 200 mg QD, day 7, elderly): 44.82 (48.3) ng/mL
- Tmax,ss, median (min–max) ([2]; 200 mg QD, day 7, elderly): 2.00 (1.00–4.00) h
- AUCtau, geometric mean (CV%) ([2]; 200 mg QD, day 7, young): 8,023 (7.7) ng·h/mL
- Cmax,ss, geometric mean (CV%) ([2]; 200 mg QD, day 7, young): 1,111 (64.3) ng/mL
- Cmin,ss, geometric mean (CV%) ([2]; 200 mg QD, day 7, young): 32.44 (19.4) ng/mL
- Tmax,ss, median (min–max) ([2]; 200 mg QD, day 7, young): 4.00 (4.00–4.00) h
- AUC0–24, geometric mean (CV%) ([2]; 400 mg QD, day 1, young): 11,260 (37.1) ng·h/mL
- Cmax, geometric mean (CV%) ([2]; 400 mg QD, day 1, young): 3,163 (50.7) ng/mL
- Tmax, median (min–max) ([2]; 400 mg QD, day 1, young): 2.00 (1.00–6.00) h
- mean CSF/Cmax ratio ([2]; 400 mg QD, day 7, CSF 1 hour postdose): 0.049%
- AUCtau, geometric mean (CV%) ([2]; 400 mg QD, day 7, young): 19,530 (96.4) ng·h/mL
- Cmax,ss, geometric mean (CV%) ([2]; 400 mg QD, day 7, young): 3,172 (37.9) ng/mL
- Cmin,ss, geometric mean (CV%) ([2]; 400 mg QD, day 7, young): 75.14 (28.4) ng/mL
- Tmax,ss, median (min–max) ([2]; 400 mg QD, day 7, young): 2.00 (0.50–4.00) h
- dose proportionality of plasma exposure (AUC) after repeated dosing ([2]; 30–400 mg QD for 7 days, day 7): approximately dose-proportional; also recorded: dose-proportional increase
- variability (CV%) of AUCtau and Cmax,ss ([2]; MAD): up to 96%
- dose proportionality of AUC and Cmax after a single dose ([2]; MAD, day 1): less than dose-proportional increase
- dose proportionality of Cmax after repeated dosing ([2]; MAD, day 7): less than dose-proportional increase
- dose proportionality of Cmin after repeated dosing ([2]; MAD, day 7): slightly more than dose-proportional increase
- Estimated mean slope, dose proportionality power model, Cmin,ss ([2]; MAD, day 7, N=21): 1.1852
- mean CSF/Cmax ratio ([2]; each cohort): less than 0.1%
- time to steady-state (trough) concentrations ([2]; repeated QD dosing, each group): 5 days
- CSF KM-819 concentration ([2]; ≥100 mg QD): measurable in more than half of the CSF samples
- adverse effects after repeated administration [3]: did not show adverse effects
- protection of dopaminergic neurons [4]: protect the dopaminergic neurons
- Bond and Lader VAS ([5]; SAD and MAD): No signs of KM-819 treatment-related effects
- C-SSRS ([5]; SAD and MAD): no apparent treatment or cohort differences
- K-WAIS-IV ([5]; SAD and MAD): no clear treatments differences
- POMS ([5]; SAD and MAD): no apparent treatment or cohort differences
- effects on the estimated pharmacodynamic variables ([5]; whole study): No clear treatment-related effects
- Alpha-synuclein oligomer, CSF, change from baseline (day 1 predose) to day 7, mean (SD) ([6]; 30 mg QD, young): 49.94 (72.09) pg/mL
- Alpha-synuclein oligomer, plasma, change from baseline (day 1 predose) to day 7, mean (SD) ([6]; 30 mg QD, young): 3,884.41 pg/mL
- Phosphor-tau, CSF, change from baseline (day 1 predose) to day 7, mean (SD) ([6]; 30 mg QD, young): 6.41 (19.04) pg/mL
- Total tau, CSF, change from baseline (day 1 predose) to day 7, mean (SD) ([6]; 30 mg QD, young): 60.30 (64.42) pg/mL
- Alpha-synuclein oligomer, CSF, change from baseline (day 1 predose) to day 7, mean (SD) ([6]; 100 mg QD, young): −252.56 (643.49) pg/mL
- Alpha-synuclein oligomer, plasma, change from baseline (day 1 predose) to day 7, mean (SD) ([6]; 100 mg QD, young): 575.46 (18,379.46) pg/mL
- Phosphor-tau, CSF, change from baseline (day 1 predose) to day 7, mean (SD) ([6]; 100 mg QD, young): 0.21 (1.13) pg/mL
- Total tau, CSF, change from baseline (day 1 predose) to day 7, mean (SD) ([6]; 100 mg QD, young): 9.23 (15.82) pg/mL
- Alpha-synuclein oligomer, CSF, change from baseline (day 1 predose) to day 7, mean (SD) ([6]; 200 mg QD, elderly): 34.87 (51.42) pg/mL
- Alpha-synuclein oligomer, plasma, change from baseline (day 1 predose) to day 7, mean (SD) ([6]; 200 mg QD, elderly): −11,712.09 pg/mL
- Phosphor-tau, CSF, change from baseline (day 1 predose) to day 7, mean (SD) ([6]; 200 mg QD, elderly): 5.16 (10.88) pg/mL
- Total tau, CSF, change from baseline (day 1 predose) to day 7, mean (SD) ([6]; 200 mg QD, elderly): 29.30 (100.07) pg/mL
- Alpha-synuclein oligomer, CSF, change from baseline (day 1 predose) to day 7, mean (SD) ([6]; 200 mg QD, young): 0.60 (18.22) pg/mL
- Alpha-synuclein oligomer, plasma, change from baseline (day 1 predose) to day 7, mean (SD) ([6]; 200 mg QD, young): 3,809.51 pg/mL
- Phosphor-tau, CSF, change from baseline (day 1 predose) to day 7, mean (SD) ([6]; 200 mg QD, young): 4.47 (7.88) pg/mL
- Total tau, CSF, change from baseline (day 1 predose) to day 7, mean (SD) ([6]; 200 mg QD, young): −3.16 (15.01) pg/mL
- Alpha-synuclein oligomer, CSF, change from baseline (day 1 predose) to day 7, mean (SD) ([6]; 400 mg QD, young): 18.21 (103.83) pg/mL
- Alpha-synuclein oligomer, plasma, change from baseline (day 1 predose) to day 7, mean (SD) ([6]; 400 mg QD, young): −64,843.29 pg/mL
- Phosphor-tau, CSF, change from baseline (day 1 predose) to day 7, mean (SD) ([6]; 400 mg QD, young): 6.70 (11.82) pg/mL
- Total tau, CSF, change from baseline (day 1 predose) to day 7, mean (SD) ([6]; 400 mg QD, young): 27.86 (66.07) pg/mL

Reference: publication PMC6445238 (Drug Design, Development and Therapy, 2019)
